Each structure is given as a SMILES string.

For the test, the target named is Kappa-type opioid receptor (Rattus norvegicus) (UniProt P34975). Briefly: Agonist activity at rat cloned kappa opioid receptor expressed in CHO cells assessed as inhibition of forskolin-induced cAMP production by scintillation counting relative to Dyn A-(1-13)NH2. The test is classed as functional, cell-based. As to conditions: concentration not given here. In a few lines: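 CHO cells stably expressing cloned rat κ receptor, washed in F12 and labelled 4 h with [3H]adenine. Then 40 min at 37 °C with 50 μM forskolin, peptidase inhibitors (bestatin, captopril, L-leucyl-L-leucine) and peptide at 0.1–10,000 nM in 10-fold steps. [3H]cAMP isolated on cation exchange resin and alumina, [14C]cAMP added for recovery, scintillation counted. Efficacy relative to Dyn A-(1-13)NH2. Mean ± SEM, ≥3 assays.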
(In general: Cyclic AMP is a second messenger, typically raised through Gs and lowered through Gi signalling.)

Kappa-type opioid receptor (Rattus norvegicus), sequence (P34975 whole entry): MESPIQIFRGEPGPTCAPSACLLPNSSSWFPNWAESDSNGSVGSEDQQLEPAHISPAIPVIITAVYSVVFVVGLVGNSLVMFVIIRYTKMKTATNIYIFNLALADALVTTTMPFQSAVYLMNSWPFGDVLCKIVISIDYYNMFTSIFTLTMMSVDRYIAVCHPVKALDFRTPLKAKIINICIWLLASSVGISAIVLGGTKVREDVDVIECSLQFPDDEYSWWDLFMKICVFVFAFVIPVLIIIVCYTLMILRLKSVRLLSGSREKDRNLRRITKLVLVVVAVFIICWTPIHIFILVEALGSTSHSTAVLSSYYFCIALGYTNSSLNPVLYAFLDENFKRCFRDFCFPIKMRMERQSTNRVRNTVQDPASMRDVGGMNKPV

As a reminder, the inhibition is the drop in the measured response relative to a control, in per cent. Turning to `CC[C@H](C)[C@H](NC(=O)[C@H](CCCN=C(N)N)NC(=O)[C@H](CCCN=C(N)N)NC(=O)[C@H](CC(C)C)NC(=O)[C@H](Cc1ccccc1)NC(=O)CNC(=O)CNC(=O)[C@@H](N)Cc1ccc(O)cc1)C(=O)N[C@@H](CCCN=C(N)N)C(=O)N1CCC[C@H]1C(=O)N[C@@H](CCCCN)C(N)=O`, the inhibition turned out to be 100%.

`N=C(N)NCCC[C@@H]1NC(=O)[C@@H](NC(=O)[C@H](Cc2ccccc2)NC(=O)CNC(=O)CNC(=O)[C@@H](N)Cc2ccc(O)cc2)C/C=C\C[C@@H](C(=O)N[C@@H](CCCNC(=N)N)C(=O)N2CCC[C@H]2C(=O)N[C@@H](CCCCN)C(N)=O)NC(=O)[C@H](CCCNC(=N)N)NC1=O`: the inhibition is 110%.
